Apaf-1 inh – inhibitors of human Apaf-1 apoptosome. O14727. reconstituted apoptosome caspase-3 activity, DEVD-Rh110 fluorescence. inhibition, % at 20 µM. actives 0.71% (n = 330,000); active means inhibition of at least 40% at 20 µM;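 further: plate controls were DMSO wells for no effect and DEVD-CHO caspase inhibitor wells for full effect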
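System: Apoptosome proteins | Medium: Hepes pH 7.5 with detergent and BSA | Also added: Cytochrome c trigger plus (Z-DEVD)2-Rh110 caspase-3 substrate | Incubation: 30 min compound preincubation, 50 min activation, room temperature | Detection: Rhodamine 110 fluorescence at Ex 480/Em 540 nm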
SENP8 block-1 – SENP8 (human) protease inhibition; actives 0.64% (n = 360,000); AID 602440; inhibition, % at 20 µM; recombinant SENP8, Nedd8 substrate fluorescence; in the data active means inhibition mostly above about 40%, no sharp cut-off; inactive means mostly below about 27%
UBC13 inh – inhibitors of human UBC13 polyubiquitin chain formation; TR-FRET; inhibition, % at 20 µM; actives 0.47% (n = 330,000); in the data active means inhibition above about 45%, passing the limit was not always enough
SENP8 block-2 – blocks the human protease SENP8 | Q96LD8 | purified SENP8, Z-RLRGG-aminoluciferin cleavage, luminescence | inhibition, % at 10 µM | actives 1.2% (n = 330,000) | AID 2540; in the data active means inhibition above about 50%
SENP7 block – SENP7 protease inhibition; inhibition, % at 5 µM; recombinant SENP7, Z-RLRGG-aminoluciferin luminescence, 40 min; actives 1.5% (n = 330,000); AID 434973;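 active means inhibition above about 50% at the single test dose, limit read from the data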;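 further: plate controls were DMSO with enzyme for no effect and no enzyme buffer wells for full effect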
SENP6 block – SENP6 protease inhibition; actives 1.8% (n = 330,000); Recombinant SENP6 catalytic domain, aminoluciferin luminescence; AID 2599; inhibition, % at 10 µM; Q9GZR1;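 active means inhibition above about 50% at the single tested dose, limit read from the data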;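 further: plate controls were DMSO wells with enzyme for no effect and DMSO wells lacking enzyme for full effect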
Target sequence (Q9GZR1 628-1112 limits assumed): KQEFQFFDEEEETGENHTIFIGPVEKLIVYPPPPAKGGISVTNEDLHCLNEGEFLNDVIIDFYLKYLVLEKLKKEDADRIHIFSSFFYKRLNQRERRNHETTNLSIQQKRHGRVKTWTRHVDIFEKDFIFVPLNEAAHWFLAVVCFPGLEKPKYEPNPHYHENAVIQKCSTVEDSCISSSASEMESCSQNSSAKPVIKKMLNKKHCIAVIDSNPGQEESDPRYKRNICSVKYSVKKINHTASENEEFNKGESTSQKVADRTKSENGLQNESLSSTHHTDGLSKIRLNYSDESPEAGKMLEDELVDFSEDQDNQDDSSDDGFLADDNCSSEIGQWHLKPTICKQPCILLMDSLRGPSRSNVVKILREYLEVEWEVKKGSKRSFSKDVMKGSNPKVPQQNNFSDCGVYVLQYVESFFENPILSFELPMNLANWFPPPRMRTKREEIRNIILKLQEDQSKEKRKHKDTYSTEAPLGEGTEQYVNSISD
SENP8 confirm – human SENP8 inhibition, confirmed; Recombinant SENP8, Z-RLRGG-aminoluciferin luminescence, 60 min; AID 488912; shares compounds with SENP7 block; actives 40% (n = 6,200); inhibition, % at 12.5 µM;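 active means mean inhibition across replicates above about 50%, limit read from the data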
SENP6 conf – human SENP6 inhibition, confirmed. shares compounds with SENP7 block. recombinant SENP6, Z-RLRGG-aminoluciferin luminescence. AID 488915. actives 58% (n = 6,200). inhibition, % at 12.5 µM
SENP7 conf – confirmation of human SENP7 protease inhibitors. recombinant SENP7, Z-RLRGG-aminoluciferin luminescence, 40 min. inhibition, % at 12.5 µM. actives 69% (n = 6,200). AID 488917. shares compounds with SENP7 block
Casp3 select – selectivity test for SENP inhibitors: human caspase-3 inhibition; shares compounds with SENP7 block; purified caspase-3, Z-DEVD-aminoluciferin luminescence, 60 min; inhibition, % at 12.5 µM; actives 60% (n = 6,200);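 active means mean inhibition above about 50%, limit read from the data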;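 further: plate controls were enzyme with DMSO for no effect and wells without caspase-3 for full effect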
Luc interf – luminescence interference (SENP counter-screen); Pre-incubated SENP8/Z-RLRGG-aminoluciferin, luciferase luminescence interference; actives 39% (n = 6,200); AID 488919; shares compounds with SENP7 block; inhibition, % at 12.5 µM;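 active means mean inhibition above about 50% when retested at one dose, limit read from the data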;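 further: plate controls were DMSO wells with completed reaction for no effect and substrate without enzyme for full effect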
Numbers without * were called inactive. Compounds with a hit are over-represented: about 3% of the library has one in this group of screens.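 How the source made its calls, unless noted: active means mean inhibition above about 50% in the one-dose retest (limit read from the data); inactive means the rest.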

For NC(=S)n1[nH]c(-c2ccc([N+](=O)[O-])cc2)c(N=Nc2cccc(Cl)c2)c1=O the results were Apaf-1 inh 16, SENP8 block-1 34, UBC13 inh -45, SENP8 block-2 1, SENP7 block -8 and SENP6 block 10.
Screening CC1=NN(c2ccccc2)C(=O)/C1=C/c1c(O)n(-c2ccc(F)c(Cl)c2)[nH]c1=O returned Apaf-1 inh 20, UBC13 inh -16, SENP8 block-2 78*, SENP7 block -6, SENP6 block 84*, SENP8 confirm 5, SENP6 conf 66*, SENP7 conf 59*, Casp3 select 4 and Luc interf 55*.
Screening NC1=C(Br)C(=O)c2ccccc2C1=O returned Apaf-1 inh 71*, SENP8 block-1 104*, UBC13 inh -360, SENP8 block-2 54*, SENP7 block 49, SENP6 block 76*, SENP8 confirm 36, SENP6 conf 63*, SENP7 conf 27, Casp3 select 78* and Luc interf 2.
`Cc1ccc(-n2[nH]c(C)c(C=Nc3ccc4[nH]c(=O)[nH]c4c3)c2=O)cc1` gave Apaf-1 inh 0, SENP8 block-1 21, UBC13 inh -24, SENP8 block-2 -13, SENP7 block -2 and SENP6 block -36.
`COc1ccccc1-c1cnc(C(O)c2ccc(F)cc2C)[nH]1` (centres undefined) gave SENP8 block-1 13.
Cc1cc2nc(-c3cccc(Br)c3)c(CC3CCCCC3)n2c(C)c1Br was read as SENP8 block-1 5.
For COc1cccc(-c2ccc(SCc3ccccn3)nn2)c1 the results were Apaf-1 inh -10, SENP8 block-1 18, UBC13 inh -3, SENP8 block-2 59*, SENP7 block 80*, SENP6 block 2, SENP8 confirm 75*, SENP6 conf 67*, SENP7 conf 92*, Casp3 select 86* and Luc interf 78*.
CC(=O)c1ccc(OCCCC(=O)Nc2ccc3c(c2)OCCO3)cc1 was read as Apaf-1 inh 4, SENP8 block-1 -3, UBC13 inh -1, SENP8 block-2 1, SENP7 block 1 and SENP6 block -3.
CC(C)[C@H](CO)NC(=O)[C@H]1O[C@@H](n2ccc(=O)[nH]c2=O)[C@H](O)[C@@H]1O was read as SENP8 block-1 22.
`CCCCOCCCNC(=O)C[C@@H]1C[C@@]2(C(=O)OC)CCCCC=C2N(Cc2ccco2)C1=O` gave SENP8 block-1 2.
Fc1ccc(/C=N/Nc2ccccn2)cc1 was read as Apaf-1 inh -8, SENP8 block-1 11, UBC13 inh 10, SENP8 block-2 46, SENP7 block 64*, SENP6 block 66*, SENP8 confirm 30, SENP6 conf 42, SENP7 conf 82*, Casp3 select 56* and Luc interf 42.
CCc1nc2c(OCc3ccccc3C)cccn2c1N(C)C(=O)C1CC1 was read as SENP8 block-1 5.
`O=C(/C=C/c1ccccc1Cl)Nc1cccnc1` gave Apaf-1 inh -1, SENP8 block-1 14, UBC13 inh 5, SENP8 block-2 86*, SENP7 block 93*, SENP6 block 93*, SENP8 confirm 13, SENP6 conf 92*, SENP7 conf 100*, Casp3 select 89* and Luc interf 90*.
For CCOC(=O)c1c(NC(=O)CN2CCN(c3cccc(Cl)c3)CC2)sc(C)c1C the results were SENP8 block-1 13.
Screening CC(OC(=O)[C@H](C)N=C1NS(=O)(=O)c2ccccc21)C(=O)Nc1ccc(F)c(F)c1F (some centres undefined) returned SENP8 block-1 13.
Screening COc1ccc(NC(=O)Nc2nccs2)cc1 returned Apaf-1 inh -6, SENP8 block-1 4, UBC13 inh -8, SENP8 block-2 32, SENP7 block 56*, SENP6 block 74*, SENP8 confirm 39, SENP6 conf 41, SENP7 conf 80*, Casp3 select 77* and Luc interf 63*.
For COc1ccc2[nH]c3c(c2c1)CCn1c-3nc2ccccc2c1=O the results were Apaf-1 inh -5, SENP8 block-1 inactive, UBC13 inh -6, SENP8 block-2 -8, SENP7 block 80*, SENP6 block 26, SENP8 confirm 7, SENP6 conf 10, SENP7 conf 23, Casp3 select 18 and Luc interf 4.
COc1ccc(C(=O)Nc2ccc3ccccc3n2)c(OC)c1OC was read as Apaf-1 inh -5, SENP8 block-1 -37, UBC13 inh 0, SENP8 block-2 66*, SENP7 block 86*, SENP6 block 82*, SENP8 confirm 58*, SENP6 conf 46, SENP7 conf 57*, Casp3 select 45 and Luc interf 5.
`CC1(C(=O)O)CCCN1C(=O)c1cccc(OC(F)(F)F)c1` (centres undefined) gave SENP8 block-1 8.
Screening CCOc1ccc(-c2cc(C(=O)Nc3ccc(F)cc3)[nH]n2)c(C)c1 returned SENP8 block-1 4.
For O=C(OCc1csc(-c2ccccc2)n1)c1ccccc1O the results were Apaf-1 inh 3, SENP8 block-1 12, UBC13 inh -14, SENP8 block-2 88*, SENP7 block 91*, SENP6 block 92*, SENP8 confirm 86*, SENP6 conf 92*, SENP7 conf 99*, Casp3 select 82* and Luc interf 40.
For Nc1nnc(-c2ccc(Cl)cc2Cl)s1 the results were Apaf-1 inh 5, SENP8 block-1 -170, UBC13 inh 3, SENP8 block-2 2, SENP7 block 5 and SENP6 block 13.

Screens from PubChem.
